Test results: PMC9285861 (Biomacromolecules, 2019)
Like-named read-outs stand apart in the source and are kept apart here.

Experiments:
[1] = Reverse phase HPLC; type: physicochemical; details: Figure S2
[2] = Thioflavin T; type: physicochemical; details: 50 μM Aβ, 100 μM ThT, 37 °C, without plasma proteins, Ex/Em 440/485 nm, triplicate
[3] = tested on: monocytes; assay: Blood cell association of ThT-labeled Aβ by flow cytometry, monocytes; type: cell-based, human; details: 1 h, triplicate
Procedure, shortened: (§1)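 Heparinised whole blood, or blood washed five times in PBS (950g, 10 min) and resuspended in serum-free RPMI 1640, given ThT-labeled test peptide oligomers or fibrils at 5, 10, 15 μM, 1 h at 4 and 37 °C, triplicate. RBCs lysed; antibody staining 1 h on ice; 1% formaldehyde fixation; flow cytometry with populations gated by CD3, CD14, CD56, CD19, Lin1/HLA-DR, SSC-A.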

[4] = tested on: dendritic cells (DCs); assay: Blood cell association of ThT-labeled Aβ by flow cytometry, dendritic cells; type: cell-based, human; details: 1 h
Procedure, shortened: as §1

[5] = tested on: granulocytes; assay: Blood cell association of ThT-labeled Aβ by flow cytometry, granulocytes; type: cell-based, human; details: 1 h
Procedure, shortened: as §1

[6] = tested on: NK cells; assay: Blood cell association of ThT-labeled Aβ by flow cytometry, NK cells; type: cell-based, human; details: especially with plasma proteins, 1 h
Procedure, shortened: as §1

[7] = tested on: B cells; assay: Blood cell association of ThT-labeled Aβ by flow cytometry, B cells; type: cell-based, human; details: 1 h
Procedure, shortened: as §1

[8] = tested on: Human monocytic THP-1 cells; assay: LSPR immunoassay of cytokine secretion, THP-1 cells; type: cell-based; details: 37 °C, 2 h incubation, 5, 10, 15 μM, LSPR read-out
[9] = tested on: human immune cell lines (T cells, B cells, or THP-1 cells); assay: LSPR immunoassay of cytokine secretion, immune cell lines; type: cell-based; details: for effect of plasma proteins on immune responses (cytokine secretion): 37 °C, human plasma versus RPMI-1640 medium, all three types of immune cells
Procedure, shortened: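 Jurkat T (RPMI-1640, 200 μg/mL […], 10% FBS), EBV-transformed B lymphoblasts and THP-1 (50 μM mercaptoethanol) cells at 1 × 10^6 cells/mL in human plasma proteins or RPMI-1640 took test peptide oligomers or fibrils, 5, 10, 15 μM final, 2 h at 4 and 37 °C. TNF and IL-6 in medium measured on antibody–gold nanorod LSPR chips via calibration curves; triplicate.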

[10] = tested on: SH-SY5Y neuroblastoma cells; details: 20 μM Aβ, 15 h, triplicate, ± SD
[11] = tested on: SH-SY5Y neuronal cells; details: 20 μM Aβ, 2 h
[12] = tested on: T cells; assay: Blood cell association of ThT-labeled Aβ by flow cytometry, T cells; type: cell-based, human; details: 1 h
Procedure, shortened: as §1

[13] = 5 μM, with plasma proteins, triplicate ± SD
[14] = 5 μM, without plasma proteins, triplicate ± SD
[15] = 10 μM, with plasma proteins, triplicate ± SD
[16] = 10 μM, without plasma proteins, triplicate ± SD
[17] = 15 μM, with plasma proteins, triplicate ± SD
[18] = 15 μM, without plasma proteins, triplicate ± SD

For “AIAEGDSHVLKEGAY-MEIFDVQGHVFGGKIFRVVDLGSHNVA [AβO]”, the “hydrophobicity by RP-HPLC” value [1] was “slightly hydrophobic”, the “time to saturation phase of ThT fibrillization kinetics” value [2] was ~ 60 h and the association with monocytes ([3]; all concentrations (5, 10, 15 μM), all conditions) was 90–100%. For the same substance, the “association with DCs” value ([4]; in the absence of plasma proteins, range over 5-15 μM) was 78–85%, the “association with DCs” value ([4]; whole blood cells (with plasma proteins), range over 5-15 μM) was 69–93% and the association with granulocytes ([5]; with and without plasma proteins (no considerable difference)) was 80–90%. For the same substance, the “association with NK cells” value [6] was “very low association”, the “change of association with B cells from whole blood to washed cells” value ([7]; 3 concentrations (5, 10, 15 μM)) was “slightly decreased” and the “pro-inflammatory cytokine secretion (TNF, IL-6) of THP-1 cells” value [8] was “prominent pro-inflammatory cytokine secretion”. For the same substance, the “effect of plasma proteins on immune responses (cytokine secretion)” value [9] was “mostly promoted”, the “expression of cytokines IL-6 and TNF by immune cells” value ([9]; 2 h incubation, LSPR sensor) was “significant expression” and the “cytotoxicity (PI-positive cells)” value ([10]; with plasma proteins) was 30 ± 2%. The “cytotoxicity (PI-positive cells)” value ([10]; without plasma proteins) was 39 ± 2.6%, the “cell membrane damage by HIM” value ([11]; with plasma proteins) was “damage was reduced” and the “cell membrane damage by HIM” value ([11]; without plasma proteins) was “significant damage including membrane deformation and blebbing”.
For “AIAEGDSHVLKEGAY-MEIFDVQGHVFGGKIFRVVDLGSHNVA [Aβf]”, the “hydrophobicity by RP-HPLC” value [1] was “varying hydrophobicity”, the association with monocytes ([3]; high concentrations) was 60–80% and the association with monocytes ([3]; low concentrations) was 20–40%. The “association with T cells” value ([12]; 5 μM, without plasma proteins (washed blood), triplicate ± SD) was 5.2 ± 0.1%, the “association with T cells” value ([12]; 10 μM, without plasma proteins (washed blood), triplicate ± SD) was 38.2 ± 3.2% and the “association with T cells” value ([12]; 15 μM, without plasma proteins (washed blood), triplicate ± SD) was 51.8 ± 1.5%. The “association with T cells” value ([12]; with plasma proteins (whole blood)) was < 10%, the “association with DCs” value [4, 13] was 11.1 ± 3.7% and the “association with DCs” value [4, 14] was 38.2 ± 3.3%. For the same substance, the “association with DCs” value [4, 15] was 35 ± 0.7%, the “association with DCs” value [4, 16] was 69.2 ± 3.1% and the “association with DCs” value [4, 17] was 56.5 ± 13%. For the same substance, the “association with DCs” value [4, 18] was 71.2 ± 6.4%, the association with granulocytes [5, 13] was 7.0 ± 2.9% and the association with granulocytes [5, 14] was 11.7 ± 0.4%. It also gave an association with granulocytes [5, 15] of 21.6 ± 1.2%, an association with granulocytes [5, 16] of 38.5 ± 5.4% and an association with granulocytes [5, 17] of 35.7 ± 2.6%. For the same substance, the association with granulocytes [5, 18] was 51.8 ± 3.1%, the “association with NK cells” value [6] was “no association” and the “association with B cells” value ([7]; 10 μM, whole blood as the sentence is printed, triplicate ± SD) was 36.6 ± 6.0%. For the same substance, the “association with B cells” value ([7]; 15 μM, whole blood as the sentence is printed, triplicate ± SD) was 57.1 ± 0.9%, the “association with B cells” value ([7]; 3 concentrations (5, 10, 15 μM), washed cells as the sentence is printed) was “below 5%” and the “effect of plasma proteins on immune responses (cytokine secretion)” value [9] was “overall suppressed immune responses”. The “cytotoxicity (PI-positive cells)” value ([10]; with plasma proteins) was “not affected by plasma proteins”, the “cytotoxicity (PI-positive cells)” value ([10]; without plasma proteins) was 13% and the “cell membrane damage by HIM” value ([11]; with plasma proteins) was “no damage was evident”. For the same substance, the “cell membrane damage by HIM” value ([11]; without plasma proteins) was “no damage was evident”.
In the case of “AIAEGDSHVLKEGAY-MEIFDVQGHVFGGKIFRVVDLGSHNVA [Aβm, reference compound]”, the “time to saturation phase of ThT fibrillization kinetics” value [2] is reported as ~ 60 h.
